ChEMBL document CHEMBL5223075, “Discovery of thienothiazolocarboxamide analogues as novel anti-tubercular agent” (Bioorg Med Chem, 2020)
In brackets after ≈: the same amount, converted by molar mass. Activity calls are given as the source filed them. The rule behind the calls is not given here.

How the values were obtained:
[1] = system: Mycobacterium tuberculosis; assay: Antitubercular activity against Mycobacterium tuberculosis H37Rv ATCC 27294 expressing the green fluorescence protein assessed as inhibition of bacterial growth by measuring GFP fluorescence incubated for 5 days by fluorescence based plate reader analysis; assay type: functional, organism-based; conditions: H37Rv ATCC 27294, 120 h
In short: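 H37Rv-GFP was grown 14 days in 7H9/OADC/Tween/glycerol/hygromycin, washed, and seeded at ~3×10^6 CFU/mL. Compounds were given as 10-point 2-fold series starting at 20 or 1 µM, in 1% DMSO final. Plates ran 5 days at 37°C, 5% CO2, with rifampicin 1 µg/mL as positive control. GFP fluorescence was read and IC50 taken from a 4-parameter sigmoid fit.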

[2] = system: Mycobacterium tuberculosis; assay: Antitubercular activity against Mycobacterium tuberculosis H37Rv ATCC 27294 expressing the green fluorescence protein infected in mouse RAW264.7 cells assessed as inhibition of bacterial growth pre-infected with cell followed by compound addition and measured after 5 days by Hoechst 33342 staining based analysis; assay type: functional, organism-based; conditions: H37Rv ATCC 27294, RAW264.7, 120 h
In short: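 RAW 264.7 cells, passages 2-9, were infected with washed H37Rv-GFP at MOI 20 for 2 h at 37°C with shaking. Cells were washed and plated at 20,000/well over 2-fold compound dilutions for 5 days. Nuclei were stained with 5 µM Hoechst (final) and 3 fields/well imaged. Four parameters (cell count, bacterial area, area per infected cell, infected-cell ratio) were each fitted by 4-parameter sigmoid, and the IC50s averaged.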

[3] = Metabolic stability in human liver microsome assessed as phase I mediated metabolite formation by measuring half-life; assay type: ADME; conditions: microsomes
[4] = Metabolic stability in mouse liver microsome assessed as phase I mediated metabolite formation by measuring half-life; assay type: ADME; conditions: microsomes
[5] = Solubility of the compound at pH 7.4; assay type: physicochemical; conditions: buffer
[6] = Solubility of the compound at pH 2.1; assay type: physicochemical; conditions: buffer
[7] = Metabolic stability in human liver microsome assessed as phase II mediated metabolite formation by measuring half-life; assay type: ADME; conditions: microsomes
[8] = Metabolic stability in mouse liver microsome assessed as phase II mediated metabolite formation by measuring half-life; assay type: ADME; conditions: microsomes
[9] = Stability in human plasma measured after 2 hrs; assay type: ADME, cell-free; conditions: read-out: Stability
[10] = Stability in mouse plasma measured after 2 hrs; assay type: ADME, cell-free; conditions: read-out: Stability
[11] = Protein binding in human plasma; assay type: ADME, cell-free; conditions: read-out: PPB (converted)
[12] = Protein binding in mouse plasma; assay type: ADME, cell-free; conditions: read-out: PPB (converted)
A549 = assay: Cytotoxicity against human A549 cells assessed as inhibition of cell growth; assay type: functional, cell-based
[13] = Cytotoxicity against HEK293 cells assessed as inhibition of cell growth; assay type: toxicity, cell-based; conditions: human
HepG2 = assay: Cytotoxicity against human HepG2 cells assessed as inhibition of cell growth; assay type: functional, cell-based
Jurkat = assay: Cytotoxicity against human Jurkat cells assessed as inhibition of cell growth; assay type: functional, cell-based
[14] = Genotoxicity in Salmonella typhimurium TA98 by Ames mutagenicity test; assay type: toxicity; conditions: salmonella enterica subsp. enterica serovar typhimurium
[15] = Genotoxicity in Salmonella typhimurium TA100 by Ames mutagenicity test; assay type: toxicity; conditions: salmonella enterica subsp. enterica serovar typhimurium
[16] = Genotoxicity in Salmonella typhimurium TA98 in the presence of S9 fraction by Ames mutagenicity test; assay type: toxicity, subcellular; conditions: salmonella enterica subsp. enterica serovar typhimurium
[17] = Genotoxicity in Salmonella typhimurium TA100 in the presence of S9 fraction by Ames mutagenicity test; assay type: toxicity, subcellular; conditions: salmonella enterica subsp. enterica serovar typhimurium
[18] = Half-life in BALB/c mouse at 3 mg/kg, iv by LC-MS analysis; assay type: ADME, organism-based; conditions: in vivo
In short: (§1)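 Female BALB/c mice, 6-8 weeks old. Dosed i.v. at 2 or 3 mg/kg, or orally at 10 mg/kg. Vehicles varied by compound: DMSO/Captisol, DMSO/PEG400/SBE-b-CD, or DMSO/Cremophor EL/Captisol. Blood was held at 4°C within 1 h, then centrifuged at 3200 × g for 10 min at 4°C. Plasma was kept at 4°C, and compound levels were measured by LC-MS.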

[19] = Clearance in BALB/c mouse at 3 mg/kg, iv by LC-MS analysis; assay type: ADME, organism-based; conditions: in vivo; in short: as §1
[20] = Volume of distribution at steady state in BALB/c mouse at 3 mg/kg, iv by LC-MS analysis; assay type: ADME, organism-based; conditions: in vivo, read-out: Vdss; in short: as §1
[21] = Half-life in BALB/c mouse at 10 mg/kg, po by LC-MS analysis; assay type: ADME, organism-based; conditions: in vivo; in short: as §1
[22] = Cmax in BALB/c mouse at 10 mg/kg, po by LC-MS analysis; assay type: ADME, organism-based; set-up: dose 10 mg/kg, route po; conditions: in vivo; in short: as §1
[23] = AUClast in BALB/c mouse at 10 mg/kg, po by LC-MS analysis; assay type: ADME, organism-based; set-up: dose 10 mg/kg, route po; conditions: in vivo; in short: as §1
[24] = Oral bioavailability in BALB/c mouse at 10 mg/kg by LC-MS analysis; assay type: ADME, organism-based; conditions: in vivo; in short: as §1
[25] = Drug concentration in BALB/c mouse plasma at 10 mg/kg, po by LC-MS analysis; assay type: ADME, organism-based; conditions: in vivo; in short: as §1
[26] = Drug concentration in BALB/c mouse lung at 10 mg/kg, po by LC-MS analysis; assay type: ADME, organism-based; conditions: in vivo; in short: as §1
[27] = Ratio of drug concentration in lung to plasma in BALB/c mouse at 10 mg/kg, po by LC-MS analysis; assay type: ADME, organism-based; in short: as §1
[28] = Tmax in BALB/c mouse at 10 mg/kg, po by LC-MS analysis; assay type: ADME, organism-based; conditions: in vivo; in short: as §1
[29] = system: Mycobacterium tuberculosis; assay: Antibacterial activity against Mycobacterium tuberculosis H37Rv ATCC 27294 infected in BALB/c mouse assessed as reduction in CFU in lungs at 50 mg/kg, po administered five times a week for 28 days; assay type: functional, organism-based; conditions: time 28.0 day
In short: (§2)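 Female BALB/c mice, 6-8 weeks old, were infected intranasally with ~300-600 CFU H37Rv, 5 mice per group. Oral gavage began at day 21, 5 days/week for 4 weeks. Lungs were taken a day after the last dose, homogenized in PBS, serially diluted and plated in duplicate on 7H11-OADC agar for 2-5 weeks at 37°C. Detection limit ~2.3 logs. Bonferroni test against vehicle-treated mice.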

[30] = system: Mycobacterium tuberculosis; assay: Antibacterial activity against Mycobacterium tuberculosis H37Rv ATCC 27294 infected in BALB/c mouse assessed as reduction in CFU in lungs at 20 mg/kg, po administered five times a week for 28 days; assay type: functional, organism-based; conditions: time 28.0 day; in short: as §2
[31] = system: Mycobacterium tuberculosis; assay: Antibacterial activity against Mycobacterium tuberculosis H37Rv ATCC 27294 infected in BALB/c mouse assessed as reduction in bacterial burden in lungs at 100 mg/kg, po administered five times a week for 28 days; assay type: functional; conditions: time 28 day; in short: as §2
[32] = system: Mycobacterium tuberculosis; assay: Antibacterial activity against Mycobacterium tuberculosis H37Rv ATCC 27294 infected in BALB/c mouse assessed as decrease in number of CFU in lungs at 100 mg/kg, po administered five times a week for 28 days; assay type: functional; conditions: time 28 day; in short: as §2

In the case of `O=C(Nc1ccc(-c2ccc(F)cn2)cc1)c1cc2sc(NCCN3CCOCC3)nc2s1`, the IC50 [1] is reported as 760 nM, the IC50 [2] is reported as 190 nM and the t1/2 [3] is reported as greater than 60 min. It also gave a t1/2 [4] of 45.5 min, a solubility [5] of 0.76 µg/mL (≈ 1.57 µM) and a solubility [6] of 43.6 µg/mL (≈ 90.2 µM). For the same compound, the t1/2 [7] was greater than 60 min, the t1/2 [8] was greater than 60 min and the remaining at 2 h [9] was 98.2%. It also gave a remaining at 2 h [10] greater than 100%, a fraction unbound [11] of 0.002 and a fraction unbound [12] of 0.002. It also gave an IC50 (A549) greater than 50 µM, an IC50 [13] greater than 50 µM and an IC50 (HepG2) greater than 50 µM. The IC50 (Jurkat) was greater than 50 µM, the Activity [14] was “Non-Toxic” and the Activity [15] was “Non-Toxic”. For the same compound, the Activity [16] was “Non-Toxic”, the Activity [17] was “Non-Toxic” and the half-life [18] was 72 min. It also gave a clearance [19] of 14.9 mL/min/kg, a Vd [20] of 1.52 L/kg and a half-life [21] of 138 min. It also gave a Cmax [22] of 2940 ng/mL, an AUC(0-t) [23] of 10400 ng·h/mL and a bioavailability [24] of 102%. It also gave a Cp [25] of 3380 ng/mL, a Ct [26] of 16180 ng/mL and a Kp [27] of 4.8. For the same compound, the Tmax [28] was 1 h, the Activity [29] was “Active” and the Activity [30] was “inactive”. For the same compound, the “log(activity)” value [31] was 4 and the Activity [32] was 2.7 log10CFU.
